Test results reported in ChEMBL document CHEMBL4382248, “Optimization of a 1,3,4-oxadiazole series for inhibition of Ca2+/calmodulin-stimulated activity of adenylyl cyclases 1 and 8 for the treatment of chronic pain” (Eur J Med Chem, 2019).

How the values were obtained:
Format in all cases: cell-based
Adenylate cyclase type 8 [1] = molecular target: T1, Adenylate cyclase type 8 (Homo sapiens, UniProt P40145); test: Inhibition of human AC8 expressed in HEK293 cells assessed as decrease in A23187-stimulated cAMP accumulation at 30 uM preincubated for 30 mins followed by A23187 stimulation and measured after 1 hr by fluorescence assay relative to control
Method in brief: (§1)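 HEK cells stably expressing AC1 or AC8; Ca2+/calmodulin-stimulated cAMP accumulation measured. Dose-response curves began at 30 µM. […] Values are the mean and SEM of three independent experiments.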

[2] = Cytotoxicity against HEK293 cells expressing human AC1 at 30 uM preincubated for 30 mins followed by A23187 stimulation and measured after 1 hr by CellTiter-Glo luminescent cell viability assay relative to control; conditions: HEK293 cells expressing human AC1, read-out: Activity
Method in brief: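 Cytotoxicity in HEK lines stably expressing AC1 or AC8: single 30 µM dose, 90 min incubation. Viability was read by luminescent ATP reporter as % of DMSO-treated (100%) and Triton-X-treated (0%) controls.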

Homo sapiens = species on record: Homo sapiens; test: Selectivity ratio of IC50 for human AC8 expressed in HEK293 cells to IC50 for human AC1 expressed in HEK293 cells
Adenylate cyclase type 1 [3] = molecular target: T2, Adenylate cyclase type 1 (Homo sapiens, UniProt Q08828); test: Inhibition of human AC1 expressed in HEK293 cells assessed as decrease in A23187-stimulated cAMP accumulation preincubated for 30 mins followed by A23187 stimulation and measured after 1 hr by fluorescence assay; method in brief: as §1
Target sequence in this assay (Q08828 whole entry): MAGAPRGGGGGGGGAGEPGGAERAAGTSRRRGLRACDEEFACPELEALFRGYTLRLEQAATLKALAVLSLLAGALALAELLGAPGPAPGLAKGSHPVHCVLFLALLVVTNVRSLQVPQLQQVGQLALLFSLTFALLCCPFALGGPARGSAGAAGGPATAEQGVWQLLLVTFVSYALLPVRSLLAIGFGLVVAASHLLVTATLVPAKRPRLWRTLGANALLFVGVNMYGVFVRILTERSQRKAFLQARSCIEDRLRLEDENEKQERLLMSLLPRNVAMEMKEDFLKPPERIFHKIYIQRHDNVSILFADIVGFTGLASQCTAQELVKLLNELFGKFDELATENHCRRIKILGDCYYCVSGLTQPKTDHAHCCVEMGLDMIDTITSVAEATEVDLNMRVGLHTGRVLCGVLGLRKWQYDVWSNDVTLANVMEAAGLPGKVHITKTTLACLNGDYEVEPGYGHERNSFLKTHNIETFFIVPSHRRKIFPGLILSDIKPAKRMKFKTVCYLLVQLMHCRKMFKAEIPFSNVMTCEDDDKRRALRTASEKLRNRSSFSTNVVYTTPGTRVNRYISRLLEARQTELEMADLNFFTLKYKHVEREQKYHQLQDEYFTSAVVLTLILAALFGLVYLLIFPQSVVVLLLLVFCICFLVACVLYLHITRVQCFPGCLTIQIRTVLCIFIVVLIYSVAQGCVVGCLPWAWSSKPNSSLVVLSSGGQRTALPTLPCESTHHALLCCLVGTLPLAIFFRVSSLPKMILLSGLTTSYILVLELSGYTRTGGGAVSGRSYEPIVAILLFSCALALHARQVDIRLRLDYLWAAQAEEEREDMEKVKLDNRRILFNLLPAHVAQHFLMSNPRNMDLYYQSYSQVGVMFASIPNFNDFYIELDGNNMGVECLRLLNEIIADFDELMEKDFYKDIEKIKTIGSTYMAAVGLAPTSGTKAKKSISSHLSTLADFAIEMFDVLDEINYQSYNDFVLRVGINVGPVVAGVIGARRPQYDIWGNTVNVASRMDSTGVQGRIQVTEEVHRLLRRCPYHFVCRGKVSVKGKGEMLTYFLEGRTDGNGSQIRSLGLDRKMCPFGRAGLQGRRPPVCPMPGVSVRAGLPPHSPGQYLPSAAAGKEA

Adenylate cyclase type 8 [4] = molecular target: T1, Adenylate cyclase type 8; test: Inhibition of human AC8 expressed in HEK293 cells assessed as decrease in A23187-stimulated cAMP accumulation preincubated for 30 mins followed by A23187 stimulation and measured after 1 hr by fluorescence assay; method in brief: as §1
[5] = molecular target: Adenylate cyclase type 2 (Homo sapiens) (UniProt Q08462); test: Inhibition of human AC2 expressed in HEK293 cells assessed as PMA-stimulated cAMP accumulation at 30 uM preincubated for 30 mins followed by PMA stimulation and measured after 1 hr by fluorescence assay relative to control; set-up: scale not given: the % may be the effect or the level left
Method in brief: (§2)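 Group 2 AC2 (PKC-stimulated) or group 3 AC (forskolin-stimulated) cells were exposed to a single 30 µM dose (n = 3). cAMP activity was normalized to DMSO controls set as 100%.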

[6] = molecular target: Adenylate cyclase type 5 (Homo sapiens) (UniProt O95622); test: Inhibition of human AC5 expressed in HEK293 cells assessed as forskolin-stimulated cAMP accumulation at 30 uM preincubated for 30 mins followed by forskolin stimulation and measured after 1 hr by fluorescence assay relative to control; set-up: scale not given: the % may be the effect or the level left; method in brief: as §2
Adenylate cyclase type 1 [7] = molecular target: T2, Adenylate cyclase type 1; test: Inhibition of human AC1 expressed in HEK293 cells assessed as decrease in A23187-stimulated cAMP accumulation at 30 uM preincubated for 30 mins followed by A23187 stimulation and measured after 1 hr by fluorescence assay relative to control; method in brief: as §1
Target sequence in this assay (Q08828 whole entry, looked up): as the sequence (Q08828 whole entry) above

Sequence of Adenylate cyclase type 5 (Homo sapiens) (O95622 whole entry, looked up): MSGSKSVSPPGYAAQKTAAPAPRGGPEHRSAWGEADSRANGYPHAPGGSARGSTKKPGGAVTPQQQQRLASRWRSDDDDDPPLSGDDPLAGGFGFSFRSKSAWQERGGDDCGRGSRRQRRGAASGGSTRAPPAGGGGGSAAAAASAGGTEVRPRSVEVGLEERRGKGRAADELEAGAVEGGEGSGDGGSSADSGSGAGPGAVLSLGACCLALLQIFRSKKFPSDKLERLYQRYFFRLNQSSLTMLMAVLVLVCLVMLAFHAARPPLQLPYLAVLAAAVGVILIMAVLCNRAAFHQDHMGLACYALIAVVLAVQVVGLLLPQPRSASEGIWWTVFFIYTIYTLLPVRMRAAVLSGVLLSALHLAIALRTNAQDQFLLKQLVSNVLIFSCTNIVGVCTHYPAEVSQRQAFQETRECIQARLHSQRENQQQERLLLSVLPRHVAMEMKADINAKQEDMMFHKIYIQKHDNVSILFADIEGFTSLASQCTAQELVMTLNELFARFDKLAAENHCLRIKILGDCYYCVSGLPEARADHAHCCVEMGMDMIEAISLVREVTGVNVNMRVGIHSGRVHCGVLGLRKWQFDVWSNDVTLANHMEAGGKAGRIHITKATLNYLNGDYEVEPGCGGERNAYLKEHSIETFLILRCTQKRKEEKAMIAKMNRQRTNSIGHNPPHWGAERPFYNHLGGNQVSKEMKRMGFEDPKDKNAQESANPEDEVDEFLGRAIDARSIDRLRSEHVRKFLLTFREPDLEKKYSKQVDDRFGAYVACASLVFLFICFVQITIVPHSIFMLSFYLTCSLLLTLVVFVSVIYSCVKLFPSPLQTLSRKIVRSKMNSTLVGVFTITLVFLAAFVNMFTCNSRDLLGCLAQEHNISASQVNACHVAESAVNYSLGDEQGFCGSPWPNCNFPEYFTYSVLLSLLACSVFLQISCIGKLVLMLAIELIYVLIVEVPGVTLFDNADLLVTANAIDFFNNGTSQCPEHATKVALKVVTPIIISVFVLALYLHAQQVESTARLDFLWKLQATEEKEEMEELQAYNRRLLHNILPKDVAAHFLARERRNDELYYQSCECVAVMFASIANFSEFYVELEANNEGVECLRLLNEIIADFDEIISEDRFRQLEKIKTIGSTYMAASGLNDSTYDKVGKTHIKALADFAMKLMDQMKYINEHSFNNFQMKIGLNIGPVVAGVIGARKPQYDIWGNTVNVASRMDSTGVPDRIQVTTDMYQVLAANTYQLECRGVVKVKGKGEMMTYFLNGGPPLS
T1 sequence (P40145 whole entry): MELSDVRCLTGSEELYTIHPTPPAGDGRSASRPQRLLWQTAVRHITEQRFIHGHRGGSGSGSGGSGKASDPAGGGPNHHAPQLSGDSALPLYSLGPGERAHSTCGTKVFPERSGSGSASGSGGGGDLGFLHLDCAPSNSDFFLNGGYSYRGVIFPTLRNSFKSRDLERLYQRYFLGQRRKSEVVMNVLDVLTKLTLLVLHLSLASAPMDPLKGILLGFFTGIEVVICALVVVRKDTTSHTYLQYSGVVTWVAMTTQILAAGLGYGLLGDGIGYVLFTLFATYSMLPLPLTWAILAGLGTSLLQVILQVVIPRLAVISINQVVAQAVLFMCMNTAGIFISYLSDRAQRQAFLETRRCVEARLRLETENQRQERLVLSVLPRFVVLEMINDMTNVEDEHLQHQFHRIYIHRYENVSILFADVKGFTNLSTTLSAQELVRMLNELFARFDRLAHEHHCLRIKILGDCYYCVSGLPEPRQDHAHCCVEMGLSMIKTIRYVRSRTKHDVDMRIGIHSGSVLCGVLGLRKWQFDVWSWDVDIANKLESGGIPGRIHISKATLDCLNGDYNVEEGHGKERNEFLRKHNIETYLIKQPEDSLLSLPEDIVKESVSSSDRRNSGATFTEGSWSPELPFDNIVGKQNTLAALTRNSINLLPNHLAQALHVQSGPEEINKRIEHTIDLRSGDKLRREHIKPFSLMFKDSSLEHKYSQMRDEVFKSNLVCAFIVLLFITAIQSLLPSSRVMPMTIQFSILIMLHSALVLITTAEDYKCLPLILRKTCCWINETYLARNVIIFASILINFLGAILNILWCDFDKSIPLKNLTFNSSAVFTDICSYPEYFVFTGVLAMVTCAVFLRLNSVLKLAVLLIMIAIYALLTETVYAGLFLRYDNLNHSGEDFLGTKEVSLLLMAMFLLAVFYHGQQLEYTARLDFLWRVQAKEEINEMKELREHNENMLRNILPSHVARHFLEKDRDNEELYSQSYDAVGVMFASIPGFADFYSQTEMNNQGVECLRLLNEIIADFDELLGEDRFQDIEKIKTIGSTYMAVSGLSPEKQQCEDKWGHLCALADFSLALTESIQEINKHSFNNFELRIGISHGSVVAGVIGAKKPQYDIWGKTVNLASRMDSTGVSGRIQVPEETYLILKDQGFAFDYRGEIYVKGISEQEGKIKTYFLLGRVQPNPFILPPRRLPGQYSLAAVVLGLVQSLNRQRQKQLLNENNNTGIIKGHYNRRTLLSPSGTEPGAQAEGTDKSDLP
Sequence of Adenylate cyclase type 2 (Homo sapiens) (Q08462 whole entry): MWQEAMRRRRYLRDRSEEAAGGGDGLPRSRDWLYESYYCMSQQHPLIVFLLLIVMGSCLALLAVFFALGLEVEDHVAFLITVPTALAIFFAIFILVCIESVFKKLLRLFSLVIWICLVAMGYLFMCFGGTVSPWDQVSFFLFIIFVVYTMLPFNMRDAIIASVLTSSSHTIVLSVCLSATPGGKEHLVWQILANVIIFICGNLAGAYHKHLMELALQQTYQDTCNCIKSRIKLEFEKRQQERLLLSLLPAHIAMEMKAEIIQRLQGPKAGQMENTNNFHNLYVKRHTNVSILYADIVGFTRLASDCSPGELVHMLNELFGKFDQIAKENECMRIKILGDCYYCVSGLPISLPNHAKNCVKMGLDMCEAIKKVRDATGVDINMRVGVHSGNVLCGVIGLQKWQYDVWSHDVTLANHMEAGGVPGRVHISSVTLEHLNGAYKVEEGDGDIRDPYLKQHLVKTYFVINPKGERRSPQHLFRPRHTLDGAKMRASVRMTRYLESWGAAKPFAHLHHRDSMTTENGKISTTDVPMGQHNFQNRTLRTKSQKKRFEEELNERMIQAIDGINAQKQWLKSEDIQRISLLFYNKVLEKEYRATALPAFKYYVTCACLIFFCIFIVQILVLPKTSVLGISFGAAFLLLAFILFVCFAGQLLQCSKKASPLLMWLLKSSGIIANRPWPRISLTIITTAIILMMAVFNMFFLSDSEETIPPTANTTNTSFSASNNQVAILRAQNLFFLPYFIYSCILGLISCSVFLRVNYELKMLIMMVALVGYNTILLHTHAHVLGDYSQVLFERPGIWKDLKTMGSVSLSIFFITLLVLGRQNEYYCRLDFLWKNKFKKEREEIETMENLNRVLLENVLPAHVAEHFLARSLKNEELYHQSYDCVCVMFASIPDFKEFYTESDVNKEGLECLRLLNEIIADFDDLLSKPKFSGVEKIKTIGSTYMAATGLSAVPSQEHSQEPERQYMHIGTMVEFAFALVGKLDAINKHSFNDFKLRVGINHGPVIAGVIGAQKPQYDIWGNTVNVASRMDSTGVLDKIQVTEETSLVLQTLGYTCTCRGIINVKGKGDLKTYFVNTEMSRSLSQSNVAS

Row | inhibition (Adenylate cyclase type 8 [1]) [%] | Compound | viability at 1 h, 30 µM [2] [%] | Ratio IC50 (Homo sapiens) | also measured
1 | 44 | CCc1ccc(C(=O)Nc2nnc(C3CCCCC3)o2)cc1 | 119 | – | –
2 | – | COc1cc(C(=O)Nc2nnc(-c3ccc4c(c3)CCCC4)o2)cc(C(F)(F)F)c1 | 121 | 1.1 | –
3 | – | O=C(Nc1nnc(-c2ccc3c(c2)CCCC3)o1)c1ccc(Cl)cc1 | 97 | 2.4 | IC50 (Adenylate cyclase type 1 [3]): 1.5 µM; IC50 (Adenylate cyclase type 8 [4]): 3.6 µM
4 | 24 to 35 | CC(C)Oc1ccc(C(=O)Nc2nnc(-c3cccs3)o2)cc1 | 73 to 81 | – | –
5 | – | O=C(Nc1nnc(-c2ccc3c(c2)OCCO3)o1)c1ccc(Br)cc1 | 121 | 6.8 | Activity [5]: 198%; Activity [6]: 159%
6 | – | CCc1ccc(C(=O)Nc2nnc(-c3ccc4c(c3)CCCC4)o2)cc1 | 114 | 1.7 | –
7 | – | O=C(Nc1nnc(C2CCCCC2)o1)c1cccc(-c2ccccc2)c1 | 115 | 1 | –
8 | 6 | COc1ccc(C(=O)Nc2nnc(C3CCCCC3)o2)cc1 | 82 | – | –
9 | 10 | O=C(Nc1nnc(C2CCCCC2)o1)c1ccc(Cl)cc1 | 89 | – | IC50 (Adenylate cyclase type 1 [3]): 14 µM
10 | – | Cc1ccc(C(=O)Nc2nnc(-c3ccc(F)cc3)o2)cc1C(F)(F)F | 133 | 1.9 | –
11 | – | CSc1cccc(C(=O)Nc2nnc(-c3ccc4c(c3)CCCC4)o2)c1 | 118 to 137 | 5.5 to 10 | –
12 | 14 | O=C(Nc1nnc(-c2ccc(F)cc2)o1)c1ccc(F)cc1 | 100 | – | –
13 | – | Cc1ccc(C(=O)Nc2nnc(C3CCCCC3)o2)cc1C | 112 | 5.4 | –
14 | 43 | CC(C)Oc1ccc(C(=O)Nc2nnc(-c3ccccc3)o2)cc1 | 101 | > 5.5 | IC50 (Adenylate cyclase type 1 [3]): 5.4 µM
15 | – | O=C(Nc1nnc(-c2ccc3c(c2)CCCC3)o1)c1cccc(F)c1 | 94 | 4.2 | –
16 | – | O=C(Nc1nnc(-c2ccc3c(c2)OCCO3)o1)c1cccc(C(F)(F)F)c1 | 116 | 6.3 | –
17 | 25 | Cc1ccc(C(=O)Nc2nnc(-c3ccc4c(c3)OCCO4)o2)cc1 | 98 | – | IC50 (Adenylate cyclase type 1 [3]): 12 µM; Activity [5]: 218%; Activity [6]: 194%
18 | – | CCOc1cccc2cc(-c3nnc(NC(=O)c4ccccc4SC)o3)oc12 | 127 | 1 | IC50 (Adenylate cyclase type 1 [3]): 11 µM; IC50 (Adenylate cyclase type 8 [4]): 11 µM
19 | 23 | COc1cccc(C(=O)Nc2nnc(-c3ccc(F)cc3)o2)c1 | 99 | – | –
20 | 21 | CC(C)Oc1ccc(C(=O)Nc2nnc(-c3ccco3)o2)cc1 | 58 | – | inhibition (Adenylate cyclase type 1 [7]): 39%
21 | 8 | O=C(Nc1nnc(-c2ccc(F)cc2)o1)c1ccccc1 | 87 | – | –

Row | inhibition (Adenylate cyclase type 8 [1]) [%] | Compound | viability at 1 h, 30 µM [2] [%] | Ratio IC50 (Homo sapiens) | also measured
22 | – | O=C(Nc1nnc(-c2ccc3c(c2)CCCC3)o1)c1ccc(F)cc1 | 110 | 3.7 | –
23 | 32 | CCc1ccc(C(=O)Nc2nnc(-c3ccc(F)cc3)o2)cc1 | 95 | – | –
24 | 11 | O=C(Nc1nnc(-c2ccc(F)cc2)o1)c1ccc(Cl)cc1 | 84 | – | –
25 | – | Cc1ccc(C(=O)Nc2nnc(-c3ccc4c(c3)CCCC4)o2)cc1C(F)(F)F | 115 | 0.5 | –
26 | – | O=C(Nc1nnc(C2CCCCC2)o1)c1ccc(Br)cc1 | 108 | 2.9 | –
27 | 37 | CSc1cccc(C(=O)Nc2nnc(-c3ccc4c(c3)OCCO4)o2)c1 | 109 | – | IC50 (Adenylate cyclase type 1 [3]): 9.5 µM
28 | 42 | Cc1ccc(C(=O)Nc2nnc(-c3ccc(F)cc3)o2)cc1C | 95 | – | –
29 | 11 | O=C(Nc1nnc(C2CCCCC2)o1)c1cccc(F)c1 | 87 | – | IC50 (Adenylate cyclase type 1 [3]): 11 µM
30 | – | CC(C)Oc1ccc(C(=O)Nc2nnc(-c3ccc4c(c3)CCCC4)o2)cc1 | 124 to 129 | 0.73 to 1.2 | –
31 | – | Cc1cc(C(=O)Nc2nnc(C3CCCCC3)o2)cc(C(F)(F)F)c1 | 125 | 2.9 | –
32 | 10 | COc1ccc(C(=O)Nc2nnc(-c3cccs3)o2)cc1 | 97 | – | –
33 | 34 | CSc1cccc(C(=O)Nc2nnc(-c3cccs3)o2)c1 | 110 | – | –
34 | 34 | COc1ccc(C(=O)Nc2nnc(-c3ccc4c(c3)CCCC4)o2)cc1 | 118 to 121 | > 4.7 | –
35 | 7 | O=C(Nc1nnc(C2CCCCC2)o1)c1ccc(F)cc1 | 95 | – | IC50 (Adenylate cyclase type 1 [3]): 13 µM
36 | 13 | O=C(Nc1nnc(-c2ccc(F)cc2)o1)c1ccccc1F | 87 | – | inhibition (Adenylate cyclase type 1 [7]): 12%
37 | 18 | O=C(Nc1nnc(-c2cccs2)o1)c1ccccc1 | 97 | – | IC50 (Adenylate cyclase type 1 [3]): 28 µM
38 | 18 | COc1cccc(C(=O)Nc2nnc(-c3ccc4c(c3)OCCO4)o2)c1 | 103 | – | –
39 | 38 | O=C(Nc1nnc(-c2ccc(F)cc2)o1)c1ccc(S(=O)(=O)N2CCCCC2)cc1 | 119 | – | IC50 (Adenylate cyclase type 1 [3]): 16 µM
40 | 24 | O=C(Nc1nnc(-c2ccc3c(c2)OCCO3)o1)c1ccccc1 | 87 | > 1 | –
41 | – | O=C(Nc1nnc(-c2ccc3c(c2)CCCC3)o1)c1ccccc1 | 84 to 124 | 1.1 to 5.6 | –
42 | 35 | O=C(Nc1nnc(-c2ccc(F)cc2)o1)c1cccc(F)c1 | 104 | – | IC50 (Adenylate cyclase type 1 [3]): 11 µM

Row | inhibition (Adenylate cyclase type 8 [1]) [%] | Compound | viability at 1 h, 30 µM [2] [%] | Ratio IC50 (Homo sapiens) | also measured
43 | – | Cc1cc(C(=O)Nc2nnc(-c3ccc4c(c3)CCCC4)o2)cc(C(F)(F)F)c1 | 116 | 0.26 | –
44 | – | Cc1ccc(C(=O)Nc2nnc(-c3ccc4c(c3)CCCC4)o2)cc1 | 107 to 123 | 0.79 to 7.4 | Activity [5]: 275%; Activity [6]: 139%
45 | – | O=C(Nc1nnc(-c2ccc(F)cc2)o1)c1ccc(-c2ccccc2)cc1 | 114 | 2.7 | –
46 | – | COc1cc(C(=O)Nc2nnc(C3CCCCC3)o2)cc(C(F)(F)F)c1 | 113 | 1.9 | –
47 | – | O=C(Nc1nnc(-c2ccc(F)cc2)o1)c1cccc(C(F)(F)F)c1 | 108 | 5.8 | –
48 | 41 | O=C(Nc1nnc(-c2cccs2)o1)c1ccc(Br)cc1 | 110 | – | –
49 | 20 | COc1ccc(C(=O)Nc2nnc(-c3ccc(F)cc3)o2)cc1 | 82 | – | IC50 (Adenylate cyclase type 1 [3]): 13 µM
50 | – | Cc1ccc(C(=O)Nc2nnc(C3CCCCC3)o2)cc1C(F)(F)F | 139 | 1.9 | –
51 | 2 | O=C(Nc1nnc(C2CCCCC2)o1)c1ccccc1 | 87 | – | IC50 (Adenylate cyclase type 1 [3]): 25 µM
52 | – | O=C(Nc1nnc(-c2ccc3c(c2)CCCC3)o1)c1ccc(Br)cc1 | 113 to 115 | 2.23 to 4.5 | Activity [5]: 160%; Activity [6]: 215%
53 | – | Cc1ccc(C(=O)Nc2nnc(-c3ccc4c(c3)OCCO4)o2)cc1C | 113 | 2.6 | –
54 | – | O=C(Nc1nnc(C2CCCCC2)o1)c1cccc(C(F)(F)F)c1 | 102 | > 3.6 | –
55 | 33 | O=C(Nc1nnc(-c2ccc(F)cc2)o1)c1ccc(Br)cc1 | 103 | – | –
56 | – | COc1ccc(-c2nnc(NC(=O)c3cc(-c4cccs4)nc4ccccc34)o2)cc1 | 118 | 1.2 | IC50 (Adenylate cyclase type 1 [3]): 4.6 µM; IC50 (Adenylate cyclase type 8 [4]): 5.6 µM
57 | 31 to 43 | CSc1cccc(C(=O)Nc2nnc(C3CCCCC3)o2)c1 | 117 to 137 | > 4.5 | –
58 | – | COc1cc(C(=O)Nc2nnc(-c3ccc(F)cc3)o2)cc(C(F)(F)F)c1 | 108 | 5.8 | IC50 (Adenylate cyclase type 8 [4]): 29 µM
59 | 39 | CC(C)Oc1ccc(C(=O)Nc2nnc(-c3ccc4c(c3)OCCO4)o2)cc1 | 160 | – | –
60 | 35 | CC(C)Oc1ccc(C(=O)Nc2nnc(C3CCCCC3)o2)cc1 | 99 | – | –
61 | – | COc1cccc(C(=O)Nc2nnc(-c3ccc4c(c3)CCCC4)o2)c1 | 111 to 124 | 0.83 to 8.1 | –
62 | 31 | Cc1ccc(C(=O)Nc2nnc(-c3ccc(F)cc3)o2)cc1 | 104 | > 3.6 | Activity [5]: 341%; Activity [6]: 170%
63 | 1 | Cc1ccc(C(=O)Nc2nnc(C3CCCCC3)o2)cc1 | 111 | – | IC50 (Adenylate cyclase type 1 [3]): 16 µM
